Measured values: ChEMBL document CHEMBL4422685, “Design, synthesis and evaluation of a series of 5-methoxy-2,3-naphthalimide derivatives as AcrB inhibitors for the reversal of bacterial resistance” (Bioorg Med Chem Lett, 2019)
≈ marks a conversion by molar mass, not a printed value. Calls of active or inactive are those of the source. The rule behind the calls is not given here.

Experiments:
[1] = Solubility of the compound in DMSO; type: physicochemical
[2] = biological target: T1, Multidrug efflux pump subunit AcrB (Escherichia coli (strain K12)) (UniProt P31224); experiment: Inhibition of AcrB in wild-type drug-resistant Escherichia coli […] assessed as potentiation of chloramphenicol-induced antimicrobial activity by measuring chloramphenicol MIC at 8 ug/ml by checkerboard titration method (Rvb =16 ug/ml)
T1 sequence (whole entry): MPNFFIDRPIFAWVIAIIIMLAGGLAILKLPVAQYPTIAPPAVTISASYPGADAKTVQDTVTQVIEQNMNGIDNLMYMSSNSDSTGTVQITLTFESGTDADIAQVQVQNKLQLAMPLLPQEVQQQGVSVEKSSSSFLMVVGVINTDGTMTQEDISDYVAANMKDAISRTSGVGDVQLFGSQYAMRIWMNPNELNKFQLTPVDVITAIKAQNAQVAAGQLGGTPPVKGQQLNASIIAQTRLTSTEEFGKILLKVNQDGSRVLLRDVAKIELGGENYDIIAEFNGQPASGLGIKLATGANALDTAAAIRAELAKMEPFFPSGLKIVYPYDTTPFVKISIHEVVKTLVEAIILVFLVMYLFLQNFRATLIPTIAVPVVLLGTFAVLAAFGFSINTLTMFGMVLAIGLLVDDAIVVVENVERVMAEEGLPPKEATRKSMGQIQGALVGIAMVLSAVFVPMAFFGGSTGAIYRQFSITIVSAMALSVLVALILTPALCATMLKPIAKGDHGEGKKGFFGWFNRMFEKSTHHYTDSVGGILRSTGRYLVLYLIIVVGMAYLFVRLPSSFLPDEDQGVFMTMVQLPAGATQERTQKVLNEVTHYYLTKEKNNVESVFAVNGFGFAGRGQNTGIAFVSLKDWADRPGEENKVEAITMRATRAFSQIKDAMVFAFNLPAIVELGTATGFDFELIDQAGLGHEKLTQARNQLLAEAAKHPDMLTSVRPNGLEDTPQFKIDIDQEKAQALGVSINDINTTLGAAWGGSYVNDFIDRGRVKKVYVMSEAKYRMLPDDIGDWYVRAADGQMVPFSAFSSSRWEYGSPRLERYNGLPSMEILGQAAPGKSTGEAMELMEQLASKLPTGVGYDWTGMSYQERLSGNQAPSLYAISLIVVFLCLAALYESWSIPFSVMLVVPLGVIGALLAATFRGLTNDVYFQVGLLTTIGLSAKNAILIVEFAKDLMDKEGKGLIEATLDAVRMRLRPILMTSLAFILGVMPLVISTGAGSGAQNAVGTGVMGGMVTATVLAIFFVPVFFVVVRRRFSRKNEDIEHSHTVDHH

[3] = biological target: T1, Multidrug efflux pump subunit AcrB (Escherichia coli (strain K12)); experiment: Inhibition of AcrB in wild-type drug-resistant Escherichia coli […] assessed as potentiation of levofloxacin-induced antimicrobial activity by measuring levofloxacin MIC at 16 ug/ml by checkerboard titration method (reference value: 0.063 ug/ml)
[4] = biological target: T1, Multidrug efflux pump subunit AcrB (Escherichia coli (strain K12)); experiment: Inhibition of AcrB in wild-type drug-resistant Escherichia coli […] assessed as potentiation of erythromycin-induced antimicrobial activity by measuring erythromycin MIC at 128 ug/ml by checkerboard titration method (reference value: 64 ug/ml)
[5] = biological target: T1, Multidrug efflux pump subunit AcrB (Escherichia coli (strain K12)); experiment: Inhibition of AcrB in wild-type drug-resistant Escherichia coli […] assessed as potentiation of tetraphenyl phosphonium chloride-induced antimicrobial activity by measuring tetraphenyl phosphonium chloride MIC at 32 ug/ml by checkerboard titration method (reference value: 1024 ug/ml)
[6] = biological target: T1, Multidrug efflux pump subunit AcrB (Escherichia coli (strain K12)); experiment: Inhibition of AcrB in wild-type drug-resistant Escherichia coli […] assessed as potentiation of erythromycin-induced antimicrobial activity by measuring erythromycin MIC at 16 ug/ml by checkerboard titration method (reference value: 64 ug/ml)
[7] = biological target: T1, Multidrug efflux pump subunit AcrB (Escherichia coli (strain K12)); experiment: Inhibition of AcrB in wild-type drug-resistant Escherichia coli […] assessed as potentiation of tetraphenyl phosphonium chloride-induced antimicrobial activity by measuring tetraphenyl phosphonium chloride MIC at 8 ug/ml by checkerboard titration method (reference value: 1024 ug/ml)
[8] = biological target: T1, Multidrug efflux pump subunit AcrB (Escherichia coli (strain K12)); experiment: Inhibition of AcrB in wild-type drug-resistant Escherichia coli […] assessed as potentiation of levofloxacin-induced antimicrobial activity by measuring levofloxacin MIC at 128 ug/ml by checkerboard titration method (reference value: 0.063 ug/ml)
[9] = biological target: T1, Multidrug efflux pump subunit AcrB (Escherichia coli (strain K12)); experiment: Inhibition of AcrB in wild-type drug-resistant Escherichia coli […] assessed as potentiation of erythromycin-induced antimicrobial activity by measuring erythromycin MIC at 64 ug/ml by checkerboard titration method (reference value: 64 ug/ml)
[10] = biological target: T1, Multidrug efflux pump subunit AcrB (Escherichia coli (strain K12)); experiment: Inhibition of AcrB in wild-type drug-resistant Escherichia coli […] assessed as potentiation of levofloxacin-induced antimicrobial activity by measuring levofloxacin MIC at 64 ug/ml by checkerboard titration method (reference value: 0.063 ug/ml)
[11] = biological target: T1, Multidrug efflux pump subunit AcrB (Escherichia coli (strain K12)); experiment: Inhibition of AcrB in wild-type drug-resistant Escherichia coli BW2113 assessed as potentiation of chloramphenicol-induced antimicrobial activity by measuring chloramphenicol MIC at 16 ug/ml by checkerboard titration method (Rvb =16 ug/ml)
Escherichia coli [12] = experiment: Toxicity against wild-type drug-resistant Escherichia coli […] at 128 ug/ml; type: organism-based; conditions: in vivo
How it was run: (§1)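 MIC determination against wild-type resistant E. coli BW25113 and an isogenic acrB-deleted strain; highest concentration tested 128 mg/L.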

Escherichia coli [13] = experiment: Toxicity against AcrB deficient Escherichia coli AcrB lacking at 128 ug/ml; type: organism-based; conditions: in vivo; how it was run: as §1
[14] = biological target: T1, Multidrug efflux pump subunit AcrB (Escherichia coli (strain K12)); experiment: Inhibition of AcrB in wild-type drug-resistant Escherichia coli […] assessed as potentiation of chloramphenicol-induced antimicrobial activity by measuring chloramphenicol MIC at 128 ug/ml by checkerboard titration method (Rvb =16 ug/ml)
[15] = biological target: T1, Multidrug efflux pump subunit AcrB (Escherichia coli (strain K12)); experiment: Inhibition of AcrB in wild-type drug-resistant Escherichia coli […] assessed as potentiation of tetraphenyl phosphonium chloride-induced antimicrobial activity by measuring tetraphenyl phosphonium chloride MIC at 128 ug/ml by checkerboard titration method (reference value: 1024 ug/ml)
[16] = biological target: T1, Multidrug efflux pump subunit AcrB (Escherichia coli (strain K12)); experiment: Inhibition of AcrB in wild-type drug-resistant Escherichia coli […] assessed as potentiation of tetraphenyl phosphonium chloride-induced antimicrobial activity by measuring tetraphenyl phosphonium chloride MIC at 64 ug/ml by checkerboard titration method (reference value: 1024 ug/ml)
[17] = biological target: T1, Multidrug efflux pump subunit AcrB (Escherichia coli (strain K12)); experiment: Inhibition of AcrB in wild-type drug-resistant Escherichia coli […] assessed as potentiation of erythromycin-induced antimicrobial activity by measuring erythromycin MIC at 8 ug/ml by checkerboard titration method (reference value: 64 ug/ml)
[18] = biological target: T1, Multidrug efflux pump subunit AcrB (Escherichia coli (strain K12)); experiment: Inhibition of AcrB in wild-type drug-resistant Escherichia coli […] assessed as potentiation of chloramphenicol-induced antimicrobial activity by measuring chloramphenicol MIC at 32 ug/ml by checkerboard titration method (Rvb =16 ug/ml)
[19] = biological target: T1, Multidrug efflux pump subunit AcrB (Escherichia coli (strain K12)); experiment: Inhibition of AcrB in wild-type drug-resistant Escherichia coli […] assessed as potentiation of erythromycin-induced antimicrobial activity by measuring erythromycin MIC at 32 ug/ml by checkerboard titration method (reference value: 64 ug/ml)
[20] = biological target: T1, Multidrug efflux pump subunit AcrB (Escherichia coli (strain K12)); experiment: Inhibition of AcrB in wild-type drug-resistant Escherichia coli […] assessed as potentiation of tetraphenyl phosphonium chloride-induced antimicrobial activity by measuring tetraphenyl phosphonium chloride MIC at 16 ug/ml by checkerboard titration method (reference value: 1024 ug/ml)
[21] = biological target: T1, Multidrug efflux pump subunit AcrB (Escherichia coli (strain K12)); experiment: Inhibition of AcrB in wild-type drug-resistant Escherichia coli […] assessed as potentiation of chloramphenicol-induced antimicrobial activity by measuring chloramphenicol MIC at 64 ug/ml by checkerboard titration method (Rvb =16 ug/ml)
[22] = biological target: T1, Multidrug efflux pump subunit AcrB (Escherichia coli (strain K12)); experiment: Inhibition of AcrB in wild-type drug-resistant Escherichia coli […] assessed as potentiation of levofloxacin-induced antimicrobial activity by measuring levofloxacin MIC at 32 ug/ml by checkerboard titration method (reference value: 0.063 ug/ml)
[23] = biological target: T1, Multidrug efflux pump subunit AcrB (Escherichia coli (strain K12)); experiment: Inhibition of AcrB in wild-type drug-resistant Escherichia coli […] assessed as potentiation of levofloxacin-induced antimicrobial activity by measuring levofloxacin MIC at 8 ug/ml by checkerboard titration method (reference value: 0.063 ug/ml)
Escherichia coli [24] = experiment: Antimicrobial activity against AcrB deficient Escherichia coli; type: functional
[25] = biological target: T1, Multidrug efflux pump subunit AcrB (Escherichia coli (strain K12)); experiment: Inhibition of AcrB in wild-type drug-resistant Escherichia coli […] assessed as reduction in glucose-induced nile red efflux at 200 uM by fluorescence assay
How it was run: (§2)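 E. coli cells (wild-type resistant with active pump, acrB-deleted, or wild-type plus compound) preloaded with Nile Red before fluorescence recording. Efflux triggered at 100 s by adding 0.2% glucose. Fluorescence traces followed; experiments with different cell batches on three different days.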

Escherichia coli [26] = experiment: Induction of Escherichia coli outer membrane permeabilization assessed as increase in nitrocefin hydrolysis at 128 ug/ml by spectroscopic method; type: organism-based
[27] = biological target: T1, Multidrug efflux pump subunit AcrB (Escherichia coli (strain K12)); experiment: Inhibition of AcrB in wild-type drug-resistant Escherichia coli […] assessed as reduction in glucose-induced nile red efflux at 500 uM by fluorescence assay; how it was run: as §2

COc1cccc2cc3c(cc12)C(=O)N(c1ccccc1C(F)(F)F)C3=O
solubility [1]: Insoluble

COc1cccc2cc3c(cc12)C(=O)N(Cc1ccccc1Cl)C3=O
MIC [2]: 16 mg/L
MIC [3]: 0.063 mg/L
MIC [4]: 32 mg/L
MIC [5]: 1020 mg/L
MIC [6]: 64 mg/L
MIC [7]: 1020 mg/L
MIC [8]: 0.063 mg/L
MIC [9]: 64 mg/L
MIC [10]: 0.063 mg/L
MIC [11]: 16 mg/L
Activity (Escherichia coli [12]): Non-Toxic
Activity (Escherichia coli [13]): Non-Toxic
MIC [14]: 16 mg/L
MIC [15]: 512 mg/L
MIC [16]: 1020 mg/L
MIC [17]: 64 mg/L
MIC [18]: 16 mg/L
MIC [19]: 64 mg/L
MIC [20]: 1020 mg/L
MIC [21]: 16 mg/L
MIC [22]: 0.063 mg/L
MIC [23]: 0.063 mg/L

COc1cccc2cc3c(cc12)C(=O)N(c1ccc(C(C)C)cc1)C3=O
solubility [1]: Insoluble

COc1cccc2cc3c(cc12)C(=O)N(c1cccc(C)c1)C3=O
solubility [1]: Insoluble

C[C@H]1COc2c(N3CCN(C)CC3)c(F)cc3c(=O)c(C(=O)O)cn1c23.C[C@H]1COc2c(N3CCN(C)CC3)c(F)cc3c(=O)c(C(=O)O)cn1c23.O [LEVOFLOXACIN]
MIC (Escherichia coli [24]): 0.0039 mg/L

COc1cccc2cc3c(cc12)C(=O)N(CCc1ccccc1Cl)C3=O
solubility [1]: Insoluble

COc1cccc2cc3c(cc12)C(=O)N(Cc1ccc(F)cc1)C3=O
solubility [1]: Insoluble

CC[C@H]1OC(=O)[C@H](C)[C@@H](O[C@H]2C[C@@](C)(OC)[C@@H](O)[C@H](C)O2)[C@H](C)[C@@H](O[C@@H]2O[C@H](C)C[C@H](N(C)C)[C@H]2O)[C@](C)(O)C[C@@H](C)C(=O)[C@H](C)[C@@H](O)[C@]1(C)O [ERYTHROMYCIN]
MIC (Escherichia coli [24]): 64 mg/L (≈ 87.2 µM)

COc1cccc(N2C(=O)c3cc4cccc(OC)c4cc3C2=O)c1
solubility [1]: Insoluble

COc1ccccc1N1C(=O)c2cc3cccc(OC)c3cc2C1=O
solubility [1]: Insoluble

[Cl-].c1ccc([P+](c2ccccc2)(c2ccccc2)c2ccccc2)cc1 [TETRAPHENYLPHOSPHONIUM CHLORIDE]
MIC (Escherichia coli [24]): 32 mg/L

COc1cccc2cc3c(cc12)C(=O)N(C(C)(C)C)C3=O
MIC [2]: 16 mg/L
MIC [3]: 0.063 mg/L
MIC [4]: 32 mg/L
MIC [5]: 1020 mg/L
MIC [6]: 64 mg/L
MIC [7]: 1020 mg/L
MIC [8]: 0.063 mg/L
MIC [9]: 32 mg/L
MIC [10]: 0.063 mg/L
MIC [11]: 16 mg/L
Activity (Escherichia coli [12]): Non-Toxic
Activity (Escherichia coli [13]): Non-Toxic
MIC [14]: 16 mg/L
inhibition [25]: Active
MIC [15]: 512 mg/L
MIC [16]: 1020 mg/L
MIC [17]: 64 mg/L
MIC [18]: 16 mg/L
MIC [19]: 64 mg/L
MIC [20]: 1020 mg/L
MIC [21]: 16 mg/L
MIC [22]: 0.063 mg/L
MIC [23]: 0.063 mg/L
Activity (Escherichia coli [26]): Non-Toxic
inhibition [27]: 100%

CCc1ccc(N2C(=O)c3cc4cccc(OC)c4cc3C2=O)cc1
solubility [1]: Insoluble

CCCCc1ccc(N2C(=O)c3cc4cccc(OC)c4cc3C2=O)cc1
solubility [1]: Insoluble

COc1cccc2cc3c(cc12)C(=O)N(Cc1ccc(Cl)cc1)C3=O
solubility [1]: Insoluble

COc1cccc2cc3c(cc12)C(=O)N(Cc1ccc(C)cc1)C3=O
solubility [1]: Insoluble

COc1cccc2cc3c(cc12)C(=O)N(CCc1ccc(F)cc1)C3=O
solubility [1]: Insoluble
